From ChEMBL document CHEMBL1255410, “Activity of the investigational fluoroquinolone finafloxacin against ciprofloxacin-sensitive and -resistant Acinetobacter baumannii isolates” (2010)
Converted amounts (≈) assume the structure as drawn.

Experiments:
Format in all cases: functional
Acinetobacter baumannii [1] = test: Antimicrobial activity against Acinetobacter baumannii isolate 1 at pH 7.2
How it was run: (§1)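 MIC by agar dilution on Mueller-Hinton agar under standard conditions (pH 7.2), against isolates with characterized gyrA/parC genes. Agar pH was checked after solidifying. Plates for both drugs were prepared the same day from freshly made media, and MICs were determined simultaneously with the pH 5.8 set.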

Acinetobacter baumannii [2] = test: Antimicrobial activity against Acinetobacter baumannii isolate 3 at pH 7.2; how it was run: as §1
Acinetobacter baumannii [3] = test: Antimicrobial activity against Acinetobacter baumannii isolate 6 at pH 7.2
How it was run: (§2)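 Agar dilution MIC on Mueller-Hinton agar under standard conditions (pH 7.2). Antibiotic-containing plates were made the same day from freshly prepared medium. Agar pH was checked after solidifying. Both fluoroquinolones were tested simultaneously against A. baumannii isolates with characterized gyrA/parC genes. MICs are in μg/ml.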

Acinetobacter baumannii [4] = test: Antimicrobial activity against Acinetobacter baumannii isolate 11 at pH 7.2; how it was run: as §1
Acinetobacter baumannii [5] = test: Antimicrobial activity against Acinetobacter baumannii isolate 15 at pH 7.2; how it was run: as §1
Acinetobacter baumannii [6] = test: Antimicrobial activity against Acinetobacter baumannii isolate 18 at pH 7.2; how it was run: as §1
Acinetobacter baumannii [7] = test: Antimicrobial activity against Acinetobacter baumannii isolate 21 harboring GyrA Ser83-Leu mutation at pH 7.2; how it was run: as §1
Acinetobacter baumannii [8] = test: Antimicrobial activity against Acinetobacter baumannii isolate 32 harboring GyrA Ser83-Leu mutation at pH 7.2
How it was run: (§3)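 Agar dilution MIC on Mueller-Hinton agar. For the acidic condition, HCl was added to bring the agar to pH 5.8 before pouring the antibiotic plates, and the pH was checked after the agar set. The standard condition was pH 7.2. Both drugs' plates were made the same day from fresh medium, and MICs were read at the same time.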

Acinetobacter baumannii [9] = test: Antimicrobial activity against Acinetobacter baumannii isolate 35 harboring GyrA Ser83-Leu mutation at pH 7.2; how it was run: as §3
Acinetobacter baumannii [10] = test: Antimicrobial activity against Acinetobacter baumannii isolate 38 harboring GyrA Ser83-Leu mutation at pH 7.2; how it was run: as §3
Acinetobacter baumannii [11] = test: Antimicrobial activity against Acinetobacter baumannii isolate 41 harboring GyrA Ser83-Leu mutation at pH 7.2; how it was run: as §3
Acinetobacter baumannii [12] = test: Antimicrobial activity against Acinetobacter baumannii isolate 44 harboring GyrA Ser83-Leu and ParC Glu84-Lys mutation at pH 7.2; how it was run: as §3
Acinetobacter baumannii [13] = test: Antimicrobial activity against Acinetobacter baumannii isolate 48 harboring GyrA Ser83-Leu and ParC Ser80-Leu mutation at pH 7.2; how it was run: as §3
Acinetobacter baumannii [14] = test: Antimicrobial activity against Acinetobacter baumannii isolate 57 harboring GyrA Ser83-Leu and ParC Ser80-Phe mutation at pH 7.2; how it was run: as §2
Acinetobacter baumannii [15] = test: Antimicrobial activity against Acinetobacter baumannii isolate 58 harboring GyrA Ser83-Leu and ParC Ser80-Leu mutation at pH 7.2; how it was run: as §2
Acinetobacter baumannii [16] = test: Antimicrobial activity against Acinetobacter baumannii isolate 66 harboring GyrA Ser83-Leu mutation at pH 7.2; how it was run: as §2
Acinetobacter baumannii [17] = test: Antimicrobial activity against adeB overexpressing Acinetobacter baumannii isolate 67 harboring GyrA Ser83-Leu and ParC Ser80-Leu mutation at pH 7.2; how it was run: as §2
Acinetobacter baumannii [18] = test: Antimicrobial activity against Acinetobacter baumannii isolate 1 at pH 5.8
How it was run: (§4)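 MIC by agar dilution on Mueller-Hinton agar acidified to pH 5.8 with HCl before antibiotic-containing plates were poured. Agar pH was rechecked once the agar had solidified. Isolates had characterized gyrA/parC genes. Plates for both drugs were made the same day from fresh media, and MICs were read in parallel with the standard-pH set.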

Acinetobacter baumannii [19] = test: Antimicrobial activity against Acinetobacter baumannii isolate 4 at pH 5.8
How it was run: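 Agar dilution MIC on Mueller-Hinton agar acidified with HCl before pouring antibiotic plates; agar pH checked after setting. Isolate has characterized gyrA/parC genes. Plates made the same day from fresh medium, and both drugs tested at the same time. Read-out: MIC (μg/ml).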

Acinetobacter baumannii [20] = test: Antimicrobial activity against Acinetobacter baumannii isolate 5 at pH 5.8; how it was run: as §3
Acinetobacter baumannii [21] = test: Antimicrobial activity against Acinetobacter baumannii isolate 6 at pH 5.8
How it was run: (§5)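 Agar dilution MIC on Mueller-Hinton agar acidified to pH 5.8 with HCl before the antibiotic-containing plates were poured. Agar pH was checked after solidifying. Plates were made the same day from fresh medium. Both fluoroquinolones were tested simultaneously against A. baumannii isolates with characterized gyrA/parC genes. MICs are in μg/ml.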

Acinetobacter baumannii [22] = test: Antimicrobial activity against Acinetobacter baumannii isolate 9 at pH 5.8; how it was run: as §5
Acinetobacter baumannii [23] = test: Antimicrobial activity against Acinetobacter baumannii isolate 10 at pH 5.8; how it was run: as §4
Acinetobacter baumannii [24] = test: Antimicrobial activity against Acinetobacter baumannii isolate 13 at pH 5.8; how it was run: as §4
Acinetobacter baumannii [25] = test: Antimicrobial activity against Acinetobacter baumannii isolate 18 at pH 5.8; how it was run: as §4
Acinetobacter baumannii [26] = test: Antimicrobial activity against Acinetobacter baumannii isolate 22 harboring GyrA Ser83-Leu mutation at pH 5.8; how it was run: as §4
Acinetobacter baumannii [27] = test: Antimicrobial activity against Acinetobacter baumannii isolate 28 harboring GyrA Ser83-Leu mutation at pH 5.8; how it was run: as §4
Acinetobacter baumannii [28] = test: Antimicrobial activity against Acinetobacter baumannii isolate 30 harboring GyrA Ser83-Leu mutation at pH 5.8; how it was run: as §4
Acinetobacter baumannii [29] = test: Antimicrobial activity against Acinetobacter baumannii isolate 32 harboring GyrA Ser83-Leu mutation at pH 5.8; how it was run: as §3
Acinetobacter baumannii [30] = test: Antimicrobial activity against Acinetobacter baumannii isolate 37 harboring GyrA Ser83-Leu mutation at pH 5.8; how it was run: as §3
Acinetobacter baumannii [31] = test: Antimicrobial activity against Acinetobacter baumannii isolate 39 harboring GyrA Ser83-Leu mutation at pH 5.8; how it was run: as §3
Acinetobacter baumannii [32] = test: Antimicrobial activity against Acinetobacter baumannii isolate 43 harboring GyrA Ser83-Leu mutation at pH 5.8; how it was run: as §3
Acinetobacter baumannii [33] = test: Antimicrobial activity against Acinetobacter baumannii isolate 45 harboring GyrA Ser83-Leu and ParC Ser80-Leu mutation at pH 5.8; how it was run: as §3
Acinetobacter baumannii [34] = test: Antimicrobial activity against Acinetobacter baumannii isolate 46 harboring GyrA Ser83-Leu and ParC Ser80-Leu mutation at pH 5.8; how it was run: as §3
Acinetobacter baumannii [35] = test: Antimicrobial activity against Acinetobacter baumannii isolate 47 harboring GyrA Ser83-Leu and ParC Ser80-Phe mutation at pH 5.8; how it was run: as §3
Acinetobacter baumannii [36] = test: Antimicrobial activity against Acinetobacter baumannii isolate 52 harboring GyrA Ser83-Leu and ParC Ser80-Leu mutation at pH 5.8; how it was run: as §3
Acinetobacter baumannii [37] = test: Antimicrobial activity against Acinetobacter baumannii isolate 56 harboring GyrA Ser83-Leu and ParC Ser80-Leu mutation at pH 5.8; how it was run: as §5
Acinetobacter baumannii [38] = test: Antimicrobial activity against Acinetobacter baumannii isolate 59 harboring GyrA Ser83-Leu and ParC Glu84-Lys mutation at pH 5.8; how it was run: as §5
Acinetobacter baumannii [39] = test: Antimicrobial activity against Acinetobacter baumannii isolate 61 harboring GyrA Ser83-Leu and ParC Ser80-Leu mutation at pH 5.8; how it was run: as §5
Acinetobacter baumannii [40] = test: Antimicrobial activity against Acinetobacter baumannii isolate 62 harboring GyrA Ser83-Leu and ParC Ser80-Leu mutation at pH 5.8; how it was run: as §5
Acinetobacter baumannii [41] = test: Antimicrobial activity against Acinetobacter baumannii isolate 37 harboring GyrA Ser83-Leu mutation at pH 7.2; how it was run: as §3

With `O=C(O)c1cn(C2CC2)c2cc(N3CCNCC3)c(F)cc2c1=O` [CIPROFLOXACIN] the MIC (Acinetobacter baumannii [1]) was 0.06 µg/mL (≈ 0.181 µM), the MIC (Acinetobacter baumannii [2]) was 0.12 µg/mL (≈ 0.362 µM) and the MIC (Acinetobacter baumannii [3]) was 0.12 µg/mL (≈ 0.362 µM). The MIC (Acinetobacter baumannii [4]) was 0.25 µg/mL (≈ 0.754 µM), the MIC (Acinetobacter baumannii [5]) was 1 µg/mL (≈ 3.02 µM) and the MIC (Acinetobacter baumannii [6]) was 1 µg/mL (≈ 3.02 µM). It also gave an MIC (Acinetobacter baumannii [7]) of 4 µg/mL (≈ 12.1 µM), an MIC (Acinetobacter baumannii [8]) of 16 µg/mL (≈ 48.3 µM) and an MIC (Acinetobacter baumannii [9]) of 8 µg/mL (≈ 24.1 µM). The MIC (Acinetobacter baumannii [10]) was 32 µg/mL (≈ 96.6 µM), the MIC (Acinetobacter baumannii [11]) was 16 µg/mL (≈ 48.3 µM) and the MIC (Acinetobacter baumannii [12]) was 32 µg/mL (≈ 96.6 µM). For the same molecule, the MIC (Acinetobacter baumannii [13]) was 128 µg/mL (≈ 386 µM), the MIC (Acinetobacter baumannii [14]) was 128 µg/mL (≈ 386 µM) and the MIC (Acinetobacter baumannii [15]) was 128 µg/mL (≈ 386 µM). The MIC (Acinetobacter baumannii [16]) was 32 µg/mL (≈ 96.6 µM), the MIC (Acinetobacter baumannii [17]) was > 128 µg/mL and the MIC (Acinetobacter baumannii [18]) was 2 µg/mL (≈ 6.04 µM). The MIC (Acinetobacter baumannii [19]) was 1 µg/mL (≈ 3.02 µM), the MIC (Acinetobacter baumannii [20]) was 2 µg/mL (≈ 6.04 µM) and the MIC (Acinetobacter baumannii [21]) was 2 µg/mL (≈ 6.04 µM). The MIC (Acinetobacter baumannii [22]) was 2 µg/mL (≈ 6.04 µM), the MIC (Acinetobacter baumannii [23]) was 2 µg/mL (≈ 6.04 µM) and the MIC (Acinetobacter baumannii [24]) was 4 µg/mL (≈ 12.1 µM). The MIC (Acinetobacter baumannii [25]) was 8 µg/mL (≈ 24.1 µM), the MIC (Acinetobacter baumannii [26]) was 32 µg/mL (≈ 96.6 µM) and the MIC (Acinetobacter baumannii [27]) was 32 µg/mL (≈ 96.6 µM). It also gave an MIC (Acinetobacter baumannii [28]) of 32 µg/mL (≈ 96.6 µM), an MIC (Acinetobacter baumannii [29]) of 32 µg/mL (≈ 96.6 µM) and an MIC (Acinetobacter baumannii [30]) of 128 µg/mL (≈ 386 µM). For the same molecule, the MIC (Acinetobacter baumannii [31]) was > 128 µg/mL, the MIC (Acinetobacter baumannii [32]) was > 128 µg/mL and the MIC (Acinetobacter baumannii [33]) was > 128 µg/mL. The MIC (Acinetobacter baumannii [34]) was > 128 µg/mL, the MIC (Acinetobacter baumannii [35]) was > 128 µg/mL and the MIC (Acinetobacter baumannii [36]) was > 128 µg/mL. The MIC (Acinetobacter baumannii [37]) was > 128 µg/mL, the MIC (Acinetobacter baumannii [38]) was > 128 µg/mL and the MIC (Acinetobacter baumannii [39]) was > 128 µg/mL. The MIC (Acinetobacter baumannii [40]) was > 128 µg/mL and the MIC (Acinetobacter baumannii [41]) was 16 µg/mL (≈ 48.3 µM).
